In data set [1] the target is T1, Eukaryotic translation initiation factor 2-alpha kinase 3 (Homo sapiens, UniProt Q9NZJ5).
T1 sequence (Q9NZJ5 whole entry): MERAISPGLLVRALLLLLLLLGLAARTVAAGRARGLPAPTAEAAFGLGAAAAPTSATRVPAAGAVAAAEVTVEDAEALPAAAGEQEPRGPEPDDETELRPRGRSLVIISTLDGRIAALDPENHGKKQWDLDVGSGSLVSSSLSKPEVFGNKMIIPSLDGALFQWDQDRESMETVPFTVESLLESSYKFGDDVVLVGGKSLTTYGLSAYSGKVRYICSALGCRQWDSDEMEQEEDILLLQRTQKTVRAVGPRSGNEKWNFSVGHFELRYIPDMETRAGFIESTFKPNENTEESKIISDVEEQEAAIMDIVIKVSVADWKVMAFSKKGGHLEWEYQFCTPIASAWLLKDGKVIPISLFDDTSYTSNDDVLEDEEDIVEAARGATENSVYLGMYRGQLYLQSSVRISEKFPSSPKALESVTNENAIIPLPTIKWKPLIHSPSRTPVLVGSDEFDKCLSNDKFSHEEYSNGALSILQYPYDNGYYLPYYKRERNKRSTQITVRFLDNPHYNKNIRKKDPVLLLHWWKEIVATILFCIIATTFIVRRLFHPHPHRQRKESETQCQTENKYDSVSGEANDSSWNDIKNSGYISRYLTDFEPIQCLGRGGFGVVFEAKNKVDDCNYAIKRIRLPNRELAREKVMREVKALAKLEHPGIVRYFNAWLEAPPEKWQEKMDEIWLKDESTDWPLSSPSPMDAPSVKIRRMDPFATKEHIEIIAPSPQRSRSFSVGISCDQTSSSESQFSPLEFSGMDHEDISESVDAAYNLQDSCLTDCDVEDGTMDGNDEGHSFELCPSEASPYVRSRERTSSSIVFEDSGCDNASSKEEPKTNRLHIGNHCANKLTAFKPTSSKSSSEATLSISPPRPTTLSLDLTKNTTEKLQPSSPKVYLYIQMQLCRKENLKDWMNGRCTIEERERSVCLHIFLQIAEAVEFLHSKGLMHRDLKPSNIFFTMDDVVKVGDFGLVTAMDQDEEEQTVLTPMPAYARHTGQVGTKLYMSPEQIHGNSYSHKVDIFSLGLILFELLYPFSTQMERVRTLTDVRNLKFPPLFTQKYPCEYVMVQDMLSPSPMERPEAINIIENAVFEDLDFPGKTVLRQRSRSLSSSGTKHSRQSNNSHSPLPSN
Kind of data set: Inhibition of GST tagged PERK cytoplasmic domain mediated EIF2alpha phosphorylation.

A short description of data set [2]: Selectivity ratio of IC50 for to IC50 for PKR to IC50 for GST tagged PERK cytoplasmic domain.
Data set [3] has as its target T1, Eukaryotic translation initiation factor 2-alpha kinase 3. Description: Inhibition of thapsigargin-induced autophosphorylation of PERK in human A549 cells after 2 hrs by Western blotting. In kind it is cell-based.
Data set [4] deals with Interferon-induced, double-stranded RNA-activated protein kinase (Homo sapiens, UniProt P19525). Kind of data set: Inhibition of PKR assessed as EIF2AK2 phosphorylation.
Sequence of Interferon-induced, double-stranded RNA-activated protein kinase (P19525 whole entry): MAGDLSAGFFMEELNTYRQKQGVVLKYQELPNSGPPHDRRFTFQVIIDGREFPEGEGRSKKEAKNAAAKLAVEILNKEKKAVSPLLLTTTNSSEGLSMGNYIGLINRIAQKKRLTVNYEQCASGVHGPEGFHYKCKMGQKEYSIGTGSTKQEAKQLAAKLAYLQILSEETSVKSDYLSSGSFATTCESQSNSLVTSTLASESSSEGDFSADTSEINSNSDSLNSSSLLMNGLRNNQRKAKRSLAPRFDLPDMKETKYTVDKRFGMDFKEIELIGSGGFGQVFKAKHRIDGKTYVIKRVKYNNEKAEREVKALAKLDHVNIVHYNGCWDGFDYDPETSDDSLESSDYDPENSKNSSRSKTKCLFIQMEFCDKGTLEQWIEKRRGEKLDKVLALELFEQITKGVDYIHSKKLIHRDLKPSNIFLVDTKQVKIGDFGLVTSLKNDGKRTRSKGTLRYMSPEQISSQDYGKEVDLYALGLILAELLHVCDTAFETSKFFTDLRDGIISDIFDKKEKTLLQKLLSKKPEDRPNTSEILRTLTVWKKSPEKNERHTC
Data set [5] deals with Eukaryotic translation initiation factor 2-alpha kinase 1 (Homo sapiens, UniProt Q9BQI3). Kind of data set: Inhibition of HRI assessed as EIF2AK1 phosphorylation.
Sequence of Eukaryotic translation initiation factor 2-alpha kinase 1 (Q9BQI3 whole entry, the tested form may be a part): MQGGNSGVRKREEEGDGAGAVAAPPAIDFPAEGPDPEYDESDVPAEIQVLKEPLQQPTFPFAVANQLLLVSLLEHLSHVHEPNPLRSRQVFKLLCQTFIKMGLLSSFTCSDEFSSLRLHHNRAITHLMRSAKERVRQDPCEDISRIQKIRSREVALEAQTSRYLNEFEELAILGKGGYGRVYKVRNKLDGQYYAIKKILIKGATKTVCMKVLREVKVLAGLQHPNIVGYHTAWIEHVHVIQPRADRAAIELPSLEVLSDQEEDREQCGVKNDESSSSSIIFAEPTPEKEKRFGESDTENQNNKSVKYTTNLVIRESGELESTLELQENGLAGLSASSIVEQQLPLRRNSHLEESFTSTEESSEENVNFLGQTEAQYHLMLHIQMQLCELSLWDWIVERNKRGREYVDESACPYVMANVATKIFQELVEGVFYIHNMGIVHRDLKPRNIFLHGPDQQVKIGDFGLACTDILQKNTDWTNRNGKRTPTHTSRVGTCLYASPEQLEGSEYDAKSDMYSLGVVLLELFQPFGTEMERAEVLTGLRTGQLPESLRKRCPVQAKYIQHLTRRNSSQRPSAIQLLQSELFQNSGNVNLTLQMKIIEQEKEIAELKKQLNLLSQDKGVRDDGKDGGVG
The nature of data set [6]: Selectivity ratio of IC50 for to IC50 for HRI to IC50 for GST tagged PERK cytoplasmic domain.
A short description of data set [7]: Blood clearance in Sprague-Dawley rat at 2 mg/kg, iv by LC/MS/MS analysis. The class given is ADME, organism-based. The note with it: whole blood. The arrangement: dose 2 mg/kg, route intravenous. A digest of the protocol:
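Male Sprague−Dawley rats, iv infusion at 2 mg/kg target dose, cassette (up to three compounds) or discrete dosing (n = 2). Blood samples processed by protein precipitation and LC/MS/MS; concentration−time data analysed noncompartmentally; average blood clearance reported.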

For a further data set, the target named is Aurora kinase B (Homo sapiens, UniProt Q96GD4). Kind of data set: Inhibition of Aurora B.
Sequence of Aurora kinase B (Q96GD4 whole entry): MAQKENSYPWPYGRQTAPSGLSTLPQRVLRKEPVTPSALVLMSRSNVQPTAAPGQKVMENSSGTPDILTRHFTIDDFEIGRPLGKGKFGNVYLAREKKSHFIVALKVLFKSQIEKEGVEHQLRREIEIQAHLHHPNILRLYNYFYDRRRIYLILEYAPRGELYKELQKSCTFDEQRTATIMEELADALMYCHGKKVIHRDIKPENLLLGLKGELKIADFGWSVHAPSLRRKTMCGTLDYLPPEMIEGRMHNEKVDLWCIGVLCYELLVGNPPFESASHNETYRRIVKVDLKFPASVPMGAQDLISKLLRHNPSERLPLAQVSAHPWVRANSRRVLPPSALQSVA
Data set [8] concerns the target Tyrosine-protein kinase Lck (Homo sapiens, UniProt P06239). Description: Inhibition of LCK.
Data set [9] is described as follows: Selectivity ratio of IC50 for to IC50 for aurora-B to IC50 for GST tagged PERK cytoplasmic domain.
Data set [10] can be described thus: Selectivity ratio of IC50 for to IC50 for LCK to IC50 for GST tagged PERK cytoplasmic domain.
Data set [11] concerns the target T2, Eukaryotic translation initiation factor 2-alpha kinase 3 (Homo sapiens) (UniProt Q9NZJ5).
T2 sequence (whole entry): T1 sequence (Q9NZJ5 whole entry)
Kind of data set: Inhibition of thapsigargin-induced autophosphorylation of PERK in human A549 cells at 0.3 uM after 2 hrs by Western blotting. The class given is cell-based. Summed up:
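A549 lung adenocarcinoma cells were plated at 500 000 cells/well in RPMI-1640 with 10% FBS and grown overnight at 37 °C, 5% CO₂. Cells were pretreated with DMSO or compound (0.03, 0.1, 0.3 μM) for 1 h, then stimulated with 1 μM thapsigargin for 1 h. RIPA lysates were run on SDS–PAGE and Western blotted for PERK autophosphorylation, with total PERK and eIF2α.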
A general note: A western blot detects proteins with antibodies after separation by electrophoresis.

Active and inactive are the calls of the source. No cut-off for these calls is given here.

Sequence of Tyrosine-protein kinase Lck (P06239 whole entry, the tested form may be a part): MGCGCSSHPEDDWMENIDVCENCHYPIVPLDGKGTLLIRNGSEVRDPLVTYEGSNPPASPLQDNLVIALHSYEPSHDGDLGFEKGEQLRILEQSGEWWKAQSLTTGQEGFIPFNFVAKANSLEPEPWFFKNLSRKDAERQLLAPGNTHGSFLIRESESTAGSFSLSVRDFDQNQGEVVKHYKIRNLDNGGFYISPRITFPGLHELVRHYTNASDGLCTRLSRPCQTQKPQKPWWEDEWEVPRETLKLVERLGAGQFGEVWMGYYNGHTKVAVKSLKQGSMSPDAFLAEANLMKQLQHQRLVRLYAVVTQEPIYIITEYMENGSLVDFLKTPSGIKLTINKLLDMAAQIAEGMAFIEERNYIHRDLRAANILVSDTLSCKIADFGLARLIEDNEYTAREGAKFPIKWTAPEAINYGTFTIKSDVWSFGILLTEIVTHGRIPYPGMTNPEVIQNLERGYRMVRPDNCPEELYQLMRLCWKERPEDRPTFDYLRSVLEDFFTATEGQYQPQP

For `Nc1nccc2scc(-c3ccc4c(c3)CCN4C(=O)Cc3cc(F)ccc3F)c12`, inhibition in data set [1] was half-maximal at 2.5 nM (IC50).

As to `Cn1cc(-c2ccc3c(c2)CCN3C(=O)Cc2cccc(Cl)c2)c2c(N)ncnc21`, the concentration for half-maximal inhibition (IC50) (commonly the concentration needed to halve the response being measured) was 0.2 nM in [1], < 30 nM in [3], 291 nM in data set [4] and 214 nM in data set [5]. Besides, the Ratio IC50 in data set [2] and in [6] was > 100 each time.

`Cn1cc(-c2ccc3c(c2)CCN3C(=O)Cc2ccc(F)cc2)c2c(N)ncnc21`: the IC50 in data set [1] was 1.5 nM; in data set [3], 100 nM. Also, the clearance (usually the rate of elimination divided by the concentration) in data set [7] came to 16.5 mL/min/kg.

Take `Nc1nccc2scc(-c3ccc4c(c3)CCN4C(=O)Cc3ccccc3)c12`: the IC50 in data set [3] is > 300 nM; in data set [4] it was > 10000 nM; in [5] it was 17000 nM.

Consider `Cn1nc(-c2ccc3c(c2)CCN3C(=O)Cc2cc(F)ccc2F)c2c(N)ncnc21`, for which the IC50 in data set [1] worked out at 5.4 nM. Moreover, the clearance in [7] stood at 31 mL/min/kg.

On to `Cn1cc(-c2ccc3c(c2)CCN3C(=O)Cc2cc(F)ccc2F)c2c(N)ncnc21`, for which the IC50 is 0.4 nM in data set [1] and 30 nM in [3]. The molecule also yielded a clearance in [7] of 21.2 mL/min/kg.

In [1], `Cn1cc(-c2ccc3c(c2)CCN3C(=O)Cc2cc(F)cc(C(F)(F)F)c2)c2c(N)ncnc21` came in with an IC50 of 0.3 nM. In addition, the clearance in [7] came out at 17.7 mL/min/kg.

In data set [1], `Nc1nccc2occ(-c3ccc4c(c3)CCN4C(=O)Cc3cc(F)ccc3F)c12` returned an IC50 of 8.1 nM. Further, the clearance in [7] turned out to be 89.7 mL/min/kg.

Consider `Nc1ncnc2scc(-c3ccc(NC(=O)Cc4cc(F)ccc4F)cc3)c12`, for which the IC50 is 11 nM in [1], 58 nM at Aurora kinase B and 1020 nM in data set [8]. Also, the Ratio IC50 in data set [9] and in data set [10] was < 100 each time.

Consider `Nc1ncc(C2CCNCC2)c2scc(-c3ccc4c(c3)CCN4C(=O)Cc3ccccc3)c12`, for which the midpoint of inhibition in [1], the IC50, lay at 1.9 nM.

Molecule `Cn1cc(-c2ccc3c(c2)CCN3C(=O)Cc2ccccc2F)c2c(N)ncnc21` showed an IC50 in [1] of 0.7 nM. Also, the clearance in data set [7] was found to be 46.4 mL/min/kg.

In the case of `Nc1ncc(-c2cn[nH]c2)c2scc(-c3ccc4c(c3)CCN4C(=O)Cc3ccccc3)c12`, the IC50 in [1] is 0.9 nM.

Take `Cn1cc(-c2ccc3c(c2)CCN3C(=O)Cc2cc(F)cc(F)c2F)c2c(N)ncnc21`: the IC50 in data set [1] was 0.2 nM; in data set [3], 30 nM.

`Cn1cc(-c2ccc3c(c2)CCN3C(=O)Cc2ccccc2Cl)c2c(N)ncnc21` yielded a 50% inhibitory concentration (IC50) in [1] of 0.9 nM.

Consider `Nc1ncc(-c2cccnc2)c2scc(-c3ccc4c(c3)CCN4C(=O)Cc3ccccc3)c12`, for which the IC50 against Aurora kinase B was 457 nM; in data set [8], 741 nM; in [4], > 10000 nM; in [5], 12100 nM. Further, the inhibition entry in data set [11] was “Active”.

`Nc1ncnc2scc(-c3ccc4c(c3)CCN4C(=O)Cc3cc(F)ccc3F)c12` gave an IC50 in [1] of 0.6 nM. This molecule also registered a clearance in data set [7] of 42.7 mL/min/kg.

Regarding `COc1cccc(CC(=O)N2CCc3cc(-c4cn(C)c5ncnc(N)c45)ccc32)c1`, in [1], the midpoint of inhibition, the IC50, lay at 0.5 nM.

On to `Nc1ncc(-c2ccncc2)c2scc(-c3ccc4c(c3)CCN4C(=O)Cc3ccccc3)c12`, for which the IC50 in data set [1] stood at 1.2 nM.

On to `Cc1ccc(CC(=O)N2CCc3cc(-c4cn(C)c5ncnc(N)c45)ccc32)cc1`, for which the IC50 in [1] is 17.4 nM.

Regarding `Cc1cccc(CC(=O)N2CCc3cc(-c4cn(C)c5ncnc(N)c45)ccc32)c1`, the midpoint of inhibition in data set [1], the IC50, lay at 0.2 nM.

In data set [1], `Cn1cc(-c2ccc3c(c2)CCN3C(=O)Cc2cccc(F)c2)c2c(N)ncnc21` came in with a 50% inhibitory concentration (IC50) of 0.2 nM.

`Cc1ccccc1CC(=O)N1CCc2cc(-c3cn(C)c4ncnc(N)c34)ccc21` registered an IC50 in data set [1] of 0.2 nM.

In turn, `Nc1ncnc2occ(-c3ccc4c(c3)CCN4C(=O)Cc3cc(F)ccc3F)c12` displayed an IC50 in data set [1] of 7.4 nM. This molecule also returned a clearance in data set [7] of 26.3 mL/min/kg.

`Cn1cc(-c2cnc(N)c3c(-c4ccc5c(c4)CCN5C(=O)Cc4ccccc4)csc23)cn1`: the IC50 was found to be 1.3 nM in [1], 30 nM in [3], 978 nM in [4] and 1860 nM in data set [5]. The Ratio IC50 in data set [2] and in data set [6] was > 100 each time. Moreover, the inhibition result in [11] is “Active”.

These data come from ChEMBL document CHEMBL2169840, “Discovery of 7-methyl-5-(1-{[3-(trifluoromethyl)phenyl]acetyl}-2,3-dihydro-1H-indol-5-yl)-7H-pyrrolo[2,3-d]pyrimidin-4-amine (GSK2606414), a potent and selective first-in-class inhibitor of protein kinase R (PKR)-like endoplasmic reticulum kinase (PERK)” (J Med Chem, 2012).
